Data as given in ChEMBL document CHEMBL1130229, “Synthesis and antimalarial activity in vitro and in vivo of a new ferrocene-chloroquine analogue” (J Med Chem, 1997).

Key:
Plasmodium falciparum [1] = experiment: In vitro antimalarial activity against Plasmodium falciparum FCM17 parasite; assay type: functional, organism-based
How it was run: (§1)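 Young trophozoite-stage P. falciparum cultures were exposed to drug at 0.001–10 μg/mL for 48 h, in triplicate. [³H]hypoxanthine uptake by schizonts was measured by scintillation counting, with drug-free cultures as controls. IC50 was taken from the regression line through mean dpm between maximum and minimum values, and given as mean and SD over n experiments.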

Plasmodium falciparum [2] = experiment: In vitro antimalarial activity against Plasmodium falciparum FCM6; assay type: functional, organism-based; how it was run: as §1
Plasmodium falciparum [3] = experiment: In vitro antimalarial activity against Plasmodium falciparum FG1; assay type: functional, organism-based; how it was run: as §1
Plasmodium falciparum [4] = experiment: In vitro antimalarial activity against Plasmodium falciparum FG2 parasite; assay type: functional, organism-based; how it was run: as §1
Plasmodium falciparum [5] = experiment: In vitro antimalarial activity against Plasmodium falciparum FG3; assay type: functional, organism-based; how it was run: as §1
Plasmodium falciparum [6] = experiment: In vitro antimalarial activity against Plasmodium falciparum FG4; assay type: functional, organism-based; how it was run: as §1
Plasmodium falciparum [7] = experiment: In vitro antimalarial activity against Plasmodium falciparum SGE2; assay type: functional, organism-based; how it was run: as §1
[8] = Compound was tested antimalarial activity in mice (Mus musculus), infected with Plasmodium berghei N., activity is expressed as the mortality rate at a concentration of 1 mg/kg. in experiment 1; 5 out of 5; assay type: ADME, organism-based; parameters: dose 1 mg/kg; conditions: in vivo
[9] = Compound was tested antimalarial activity in mice (Mus musculus), infected with Plasmodium berghei N., activity is expressed as the mortality rate at a concentration of 10 mg/kg. in experiment 1; 0 out of 5; assay type: ADME, organism-based; parameters: dose 10 mg/kg; conditions: in vivo
Mus musculus [10] = experiment: Compound was tested for the antimalarial activity in mice (Mus musculus), infected with Plasmodium berghei N., activity is expressed as the percent of parasitaemia observed in mice (Mus musculus) at end of 4 day test at a concentration of 10 mg/kg in experiment 2; assay type: functional, organism-based; parameters: dose 10 mg/kg
How it was run: (§2)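 4-day suppressive test in female Swiss mice (25 g), infected at day 0 with 10⁷ parasitized RBC from a donor at 20–30% parasitemia. Drug given subcutaneously in PBS once daily, days 0–3; dose in chloroquine base equivalents. Controls received PBS. Parasitemia was counted on 1000 RBC in Giemsa-stained thin films at day 4 and expressed as percent of control-mouse parasitemia.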

Mus musculus [11] = experiment: Compound was tested for the antimalarial activity in mice (Mus musculus), infected with Plasmodium berghei N., activity is expressed as the percent of parasitaemia observed in mice (Mus musculus) at end of 4 day test at a concentration of 1 mg/kg in experiment 1; assay type: functional, organism-based; parameters: dose 1 mg/kg; how it was run: as §2
Mus musculus [12] = experiment: Compound was tested for the antimalarial activity in mice (Mus musculus), infected with Plasmodium berghei N., activity is expressed as the percent of parasitaemia observed in mice (Mus musculus) at end of 4-day test at a concentration of 10 mg/kg in experiment 1; assay type: functional, organism-based; parameters: dose 10 mg/kg; how it was run: as §2
Mus musculus [13] = experiment: Compound was tested for the antimalarial activity in mice (Mus musculus), infected with Plasmodium berghei N., activity is expressed as the percent of parasitaemia observed in mice (Mus musculus) at end of 4-day test at a concentration of 1 mg/kg in experiment 2; assay type: functional, organism-based; parameters: dose 1 mg/kg; how it was run: as §2
Mus musculus [14] = experiment: Compound was tested for the antimalarial activity in mice (Mus musculus), infected with Plasmodium yoelii NS., activity is expressed as the percent of parasitaemia observed in mice (Mus musculus) at end of 4-day test at a concentration of 1 mg/kg in experiment 1; assay type: functional, organism-based; parameters: dose 1 mg/kg; how it was run: as §2
Mus musculus [15] = experiment: Compound was tested for the antimalarial activity in mice (Mus musculus), infected with Plasmodium yoelii NS., activity is expressed as the percent of parasitaemia observed in mice (Mus musculus) at end of 4-day test at a concentration of 1 mg/kg in experiment 2; assay type: functional, organism-based; parameters: dose 1 mg/kg; how it was run: as §2
Mus musculus [16] = experiment: Compound was tested for the antimalarial activity in mice (Mus musculus), infected with Plasmodium yoelii NS., activity is expressed as the percent of parasitaemia observed in mice (Mus musculus) at end of 4-day test at a concentration of 10 mg/kg in experiment 1; assay type: functional, organism-based; parameters: dose 10 mg/kg; how it was run: as §2
Mus musculus [17] = experiment: Compound was tested for the antimalarial activity in mice (Mus musculus), infected with Plasmodium yoelii NS., activity is expressed as the percent of parasitaemia observed in mice (Mus musculus) at end of 4-day test at a concentration of 10 mg/kg in experiment 2; assay type: functional, organism-based; parameters: dose 10 mg/kg; how it was run: as §2
Mus musculus [18] = experiment: Antimalarial activity in mice (Mus musculus), infected with Plasmodium berghei N. activity is expressed as the percent of parasitaemia observed in mice (Mus musculus) at end of 4-day test at a concentration of 10 mg/kg in experiment 2; assay type: functional; how it was run: as §2
Mus musculus [19] = experiment: Antimalarial activity in mice (Mus musculus), infected with Plasmodium berghei N. activity is expressed as the percent of parasitaemia observed in mice (Mus musculus) at end of 4-day test at a concentration of 1 mg/kg in experiment 2; assay type: functional; how it was run: as §2
Mus musculus [20] = experiment: Antimalarial activity in mice (Mus musculus), infected with Plasmodium berghei N. activity is expressed as the percent of parasitaemia observed in mice (Mus musculus) at end of 4-day test at a concentration of 10 mg/kg in experiment 1; assay type: functional; how it was run: as §2
Mus musculus [21] = experiment: Antimalarial activity in mice (Mus musculus), infected with Plasmodium berghei N. activity is expressed as the percent of parasitaemia observed in mice (Mus musculus) at end of 4-day test at a concentration of 1 mg/kg in experiment 1; assay type: functional; how it was run: as §2
Mus musculus [22] = experiment: Antimalarial activity in mice (Mus musculus), infected with Plasmodium yoelii NS. activity is expressed as the percent of parasitaemia observed in mice (Mus musculus) at end of 4-day test at a concentration of 1 mg/kg in experiment 1; assay type: functional; how it was run: as §2
Mus musculus [23] = experiment: Antimalarial activity in mice (Mus musculus), infected with Plasmodium yoelii NS., activity is expressed as the percent of parasitaemia observed in mice (Mus musculus) at end of 4 day test at a concentration of 1 mg/kg in experiment 2; assay type: functional; how it was run: as §2
Mus musculus [24] = experiment: Antimalarial activity in mice (Mus musculus), infected with Plasmodium yoelii NS., activity is expressed as the percent of parasitaemia observed in mice (Mus musculus) at end of 4-day test at a concentration of 10 mg/kg in experiment 1; assay type: functional; how it was run: as §2
Mus musculus [25] = experiment: Antimalarial activity in mice (Mus musculus), infected with Plasmodium yoelii NS. activity is expressed as the percent of parasitaemia observed in mice (Mus musculus) at end of 4-day test at a concentration of 10 mg/kg in experiment 2; assay type: functional; how it was run: as §2

“7-Chloro-4-[[[2-[(N,N-methyl amino)]ferrocenyl]methyl]amino]quinoline; bis-(2,3-Dihydroxy-succinic acid) [listing 1 of 2 here]” showed an IC50 (Plasmodium falciparum [1]) of 0.177 µg/mL, an IC50 (Plasmodium falciparum [2]) of 0.061 µg/mL and an IC50 (Plasmodium falciparum [3]) of 0.067 µg/mL. It also gave an IC50 (Plasmodium falciparum [4]) of 0.059 µg/mL, an IC50 (Plasmodium falciparum [5]) of 0.095 µg/mL and an IC50 (Plasmodium falciparum [6]) of 0.057 µg/mL. It also gave an IC50 (Plasmodium falciparum [7]) of 0.16 µg/mL, a Mortality [8] of 5 and a Mortality [9] of 0.
In the case of “7-Chloro-4-[[[2-[(N,N-methyl amino)]ferrocenyl]methyl]amino]quinoline; bis-(2,3-Dihydroxy-succinic acid) [listing 2 of 2 here]”, the Parasitemia (Mus musculus [10]) is reported as 0%, the Parasitemia (Mus musculus [11]) is reported as 75.5% and the Parasitemia (Mus musculus [12]) is reported as 0%. It also gave a Parasitemia (Mus musculus [13]) of 75.8%, a Parasitemia (Mus musculus [14]) of 125% and a Parasitemia (Mus musculus [15]) of 109%. It also gave a Parasitemia (Mus musculus [16]) of 0.3% and a Parasitemia (Mus musculus [17]) of 0%.
In the case of `CCN(CC)CCCC(C)Nc1ccnc2cc(Cl)ccc12` (stereo not given) [CHLOROQUINE], the Parasitemia (Mus musculus [18]) is reported as 0.59%, the Parasitemia (Mus musculus [19]) is reported as 60.1% and the Parasitemia (Mus musculus [20]) is reported as 2.08%. For the same molecule, the Parasitemia (Mus musculus [21]) was 69.2%, the Parasitemia (Mus musculus [22]) was 64.7% and the Parasitemia (Mus musculus [23]) was 76.6%. The Parasitemia (Mus musculus [24]) was 0% and the Parasitemia (Mus musculus [25]) was 0%.
